LMPTP inh – LMPTP phosphatase inhibitors, primary screen, biochemical, fluorescence intensity, uHTS | recombinant LMPTP-A, OMFP fluorogenic substrate | inhibition, % at 20 µM | 0.22% of 360,000 active;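 active = compounds that cut the enzyme signal by at least half of the control window in the single-dose screen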
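test system = LMPTP-A | amount = 0.625 nM LMPTP-A final | reagent = fluorogenic phosphatase substrate OMFP at 400 µM final | incubation = 50 min at room temperature | benchmarks = no-enzyme low control, uninhibited high control | medium = Bis-Tris pH 6.0, DTT, detergent | signal = fluorescence intensity of OMFP turnover product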
STEP block – STEP phosphatase inhibitors, primary screen, biochemical, fluorescence intensity, uHTS; Tyrosine-protein phosphatase non-receptor type 5 (Homo sapiens), P54829; recombinant STEP, OMFP fluorogenic substrate; inhibition, % at 20 µM; 0.25% of 360,000 active;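 active = inhibition at 20 µM, scaled per plate between control wells, above about 37%, limit read from the data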
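Measure: Control-normalized % inhibition with plate pattern correction | Test system: STEP phosphatase, cell-free reaction | Medium: pH 6.0 Bis-Tris with DTT and Tween 20 | Technique: Fluorescence, 480/540 nm | Times: Reaction 20 min, ambient temperature | Doses: Single compound dose of 20 µM, 1% DMSO final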
SUMO1-SIM PPI – modulators of SUMO1 protein-protein interactions, primary screen, biochemical, uHTS | Small ubiquitin-related modifier 1 (Homo sapiens), P63165 | SUMO1 binding to a labelled peptide, TR-FRET, 1 h | inhibition, % at 20 µM | 0.33% of 360,000 active; in the data active = inhibition above about 37%
Scp-1 inhibitor – Scp-1 phosphatase inhibitors, primary screen, biochemical, colorimetric, uHTS. inhibition, % at 20 µM. 0.88% of 340,000 active. Recombinant Scp1, phosphopeptide, malachite green phosphate absorbance. AID 493091, 2011. Carboxy-terminal domain RNA polymerase II polypeptide A small phosphatase 1 (Homo …;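 active = inhibition above about 50% at 20 µM, limit read from the data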
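Test system: SCP-1 phosphatase catalytic domain, residues 76-261 | Compound dosing: One concentration, 20 µM, with 1.0% DMSO | Schedule: 45 min room-temperature reaction, 5 min colour, 30 min stabiliser | Detection: Absorbance at 630 nm | Read-out basis: % inhibition of SCP-1 phosphate liberation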
NadD block – inhibitors of S. aureus NadD, primary screen, biochemical, colorimetric, uHTS | Nicotinate-nucleotide adenylyltransferase NadD (Staphylococcus aureus N315) | purified NadD enzyme, colorimetric absorbance read-out | inhibition, % at 20 µM | 0.78% of 360,000 active | AID 602399, 2012; in the data active = inhibition above about 26%
DNMT1 block – human DNMT1 methyltransferase inhibitors, primary screen, biochemical, molecular beacon, fluorescence, HinP1I cleavage, uHTS; DNA (cytosine-5)-methyltransferase 1 (Homo sapiens), P26358; inhibition (reported as % activation of signal), % at 10 µM; 0.83% of 360,000 active; in the data active = inhibition above about 50%
Target sequence (P26358 504-1616 limits assumed): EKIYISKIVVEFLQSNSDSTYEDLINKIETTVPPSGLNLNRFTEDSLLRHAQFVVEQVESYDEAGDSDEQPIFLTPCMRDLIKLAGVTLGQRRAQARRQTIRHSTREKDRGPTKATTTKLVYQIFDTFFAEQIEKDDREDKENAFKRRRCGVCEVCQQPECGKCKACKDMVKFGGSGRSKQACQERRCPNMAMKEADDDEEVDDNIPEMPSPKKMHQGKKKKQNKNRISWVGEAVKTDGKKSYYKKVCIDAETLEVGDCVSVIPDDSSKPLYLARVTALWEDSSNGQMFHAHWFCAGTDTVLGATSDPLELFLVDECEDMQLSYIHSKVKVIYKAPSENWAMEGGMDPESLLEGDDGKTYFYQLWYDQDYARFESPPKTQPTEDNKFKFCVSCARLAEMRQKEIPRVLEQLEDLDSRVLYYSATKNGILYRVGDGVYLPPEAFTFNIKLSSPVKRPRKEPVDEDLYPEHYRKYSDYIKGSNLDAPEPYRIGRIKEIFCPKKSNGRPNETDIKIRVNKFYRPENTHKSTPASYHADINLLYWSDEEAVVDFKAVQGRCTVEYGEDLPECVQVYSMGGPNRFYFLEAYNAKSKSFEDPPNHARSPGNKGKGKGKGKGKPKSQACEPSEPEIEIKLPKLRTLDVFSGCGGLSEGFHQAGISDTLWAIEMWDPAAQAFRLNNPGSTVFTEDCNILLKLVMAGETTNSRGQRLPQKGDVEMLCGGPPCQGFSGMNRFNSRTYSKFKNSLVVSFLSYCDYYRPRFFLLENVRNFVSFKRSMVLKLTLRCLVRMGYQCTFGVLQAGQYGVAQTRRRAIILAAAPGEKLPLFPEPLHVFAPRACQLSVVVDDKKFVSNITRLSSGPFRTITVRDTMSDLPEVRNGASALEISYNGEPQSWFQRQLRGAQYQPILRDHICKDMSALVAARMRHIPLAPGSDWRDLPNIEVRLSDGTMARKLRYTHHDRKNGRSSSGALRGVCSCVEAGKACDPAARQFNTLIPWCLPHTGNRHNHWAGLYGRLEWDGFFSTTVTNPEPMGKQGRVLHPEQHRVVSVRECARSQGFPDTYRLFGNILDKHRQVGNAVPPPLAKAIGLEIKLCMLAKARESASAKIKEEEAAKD
NadD inh conf – inhibitors of S. aureus NadD, confirmation, biochemical, colorimetric, single concentration. inhibition, % at 20 µM. AID 624309, 2012. shares compounds with NadD block. 13% of 2,000 active. purified S. aureus NadD, colorimetric enzyme assay; in the data active = inhibition mostly above about 42%, no sharp cut-off; inactive = mostly below about 42%
A number is an active result. The list is not random: actives were taken first. Their share in the collection is about 2.4%.

What do the screens show for `c1cncc(CNc2ncnc3sc4c(c23)CCCC4)c1`?
LMPTP inh: inactive; STEP block: inactive; SUMO1-SIM PPI: inactive; Scp-1 inhibitor: inactive; NadD block: inactive; DNMT1 block: inactive

Results for CCCCNC(=O)c1ccc(CNc2c(N3CCC(C(=O)OCC)CC3)c(=O)c2=O)cc1 ?
LMPTP inh: inactive; STEP block: inactive; SUMO1-SIM PPI: inactive; Scp-1 inhibitor: inactive; NadD block: inactive; DNMT1 block: inactive

What do the screens show for `CS(=O)(=O)N1CCc2cc(-c3csc(NC(=O)C(c4ccccc4)c4ccccc4)n3)ccc21`?
LMPTP inh: inactive; STEP block: inactive; SUMO1-SIM PPI: inactive; Scp-1 inhibitor: inactive; NadD block: 30; DNMT1 block: inactive; NadD inh conf: inactive

How did Cc1c(N=Cc2cccs2)c(=O)n(-c2ccccc2)n1C do in these assays?
LMPTP inh: inactive; STEP block: inactive; SUMO1-SIM PPI: inactive; Scp-1 inhibitor: inactive; NadD block: inactive; DNMT1 block: inactive

Results for O=[N+]([O-])C1=CC=C2C(=NC3(CCCCC3)N2O)C1=NCCO ?
LMPTP inh: inactive; STEP block: inactive; SUMO1-SIM PPI: inactive; Scp-1 inhibitor: inactive; NadD block: inactive; DNMT1 block: inactive

How did C/C(=N\NC(=O)c1cccc(F)c1)c1ccc(NC(=O)Cc2ccccc2)cc1 do in these assays?
LMPTP inh: inactive; STEP block: inactive; SUMO1-SIM PPI: inactive; Scp-1 inhibitor: inactive; NadD block: inactive; DNMT1 block: inactive

How did O=C1CN(C(=O)CSc2ccc(-c3ccc(F)cc3)nn2)c2ccccc2N1 do in these assays?
LMPTP inh: inactive; STEP block: inactive; SUMO1-SIM PPI: inactive; Scp-1 inhibitor: inactive; NadD block: inactive; DNMT1 block: inactive

What do the screens show for `O=C1[C@H]2[C@@H](c3ccc(F)cc3)N3C(=O)N(c4cccc(Br)c4)C(=O)[C@@]3(Cc3ccc(Cl)cc3)[C@H]2C(=O)N1C1CCCCC1`?
LMPTP inh: inactive; STEP block: inactive; SUMO1-SIM PPI: inactive; Scp-1 inhibitor: inactive; NadD block: 31; DNMT1 block: inactive; NadD inh conf: inactive

How did Cc1ccc(S(=O)(=O)Nc2cccc(-c3ccc(N4CCCCCC4)nn3)c2)c(C)c1 do in these assays?
LMPTP inh: inactive; STEP block: inactive; SUMO1-SIM PPI: inactive; Scp-1 inhibitor: inactive; NadD block: 42; DNMT1 block: inactive; NadD inh conf: inactive

What do the screens show for `Cc1cccc(-n2nc3c(c2NC(=O)c2ccc(Br)o2)CSC3)c1`?
LMPTP inh: inactive; STEP block: inactive; SUMO1-SIM PPI: inactive; Scp-1 inhibitor: inactive; NadD block: 44; DNMT1 block: inactive; NadD inh conf: 65

How did O=c1[nH]c(C2CCN(S(=O)(=O)c3ccc4c(c3)OCCO4)CC2)nc2c1nnn2Cc1ccccc1F do in these assays?
LMPTP inh: inactive; STEP block: inactive; SUMO1-SIM PPI: inactive; Scp-1 inhibitor: inactive; NadD block: 34; DNMT1 block: inactive; NadD inh conf: inactive

What do the screens show for `C[C@@H]1CCCCO[C@H](CN(C)S(=O)(=O)c2ccc(F)cc2)[C@@H](C)CN([C@H](C)CO)C(=O)c2cc(NC(=O)Nc3ccc(C(F)(F)F)cc3)ccc2O1`?
LMPTP inh: inactive; STEP block: inactive; SUMO1-SIM PPI: inactive; NadD block: 35; DNMT1 block: inactive; NadD inh conf: inactive

What do the screens show for `O=C(NN=Cc1ccc(O)cc1O)c1ccccc1NS(=O)(=O)c1cccs1`?
LMPTP inh: inactive; STEP block: inactive; SUMO1-SIM PPI: inactive; Scp-1 inhibitor: inactive; NadD block: inactive; DNMT1 block: inactive

How did S=c1[nH]nc(-c2cc(-c3ccccc3)n[nH]2)n1/N=C/C=C/c1ccccc1 do in these assays?
LMPTP inh: inactive; STEP block: inactive; SUMO1-SIM PPI: inactive; Scp-1 inhibitor: inactive; NadD block: 33; DNMT1 block: inactive; NadD inh conf: inactive

What do the screens show for `COCc1nnc(NS(=O)(=O)c2ccc(OC)cc2)s1`?
LMPTP inh: inactive; STEP block: inactive; SUMO1-SIM PPI: inactive; Scp-1 inhibitor: inactive; NadD block: inactive; DNMT1 block: inactive

Results for O=C(/C=C/c1ccco1)NC(=S)Nc1cccc(-c2nc3ccccc3s2)c1 ?
LMPTP inh: inactive; STEP block: inactive; SUMO1-SIM PPI: inactive; Scp-1 inhibitor: inactive; NadD block: 62; DNMT1 block: inactive; NadD inh conf: inactive

How did COc1ccc(/C=N/Nc2nc(=O)[nH]nc2C)cc1[N+](=O)[O-] do in these assays?
LMPTP inh: inactive; STEP block: inactive; SUMO1-SIM PPI: inactive; Scp-1 inhibitor: inactive; NadD block: inactive; DNMT1 block: inactive

How did CC(C)(C)OC(=O)[C@H](Cc1ccccc1)NC(=O)c1ncn2c1c(=O)[nH]c1ccc(Br)cc12 do in these assays?
LMPTP inh: 73; STEP block: inactive; SUMO1-SIM PPI: inactive; NadD block: 40; DNMT1 block: inactive; NadD inh conf: inactive

What do the screens show for `COc1ccc(Cl)cc1C(=O)NNC(=S)NC(=O)c1cc(-c2ccccc2)nc2ccccc12`?
LMPTP inh: inactive; STEP block: inactive; SUMO1-SIM PPI: inactive; Scp-1 inhibitor: inactive; NadD block: 60.9; DNMT1 block: inactive; NadD inh conf: inactive

What do the screens show for `CCCC(=O)Nc1nc(C)c(-c2csc(Nc3cc(OC)ccc3OC)n2)s1`?
LMPTP inh: inactive; STEP block: inactive; SUMO1-SIM PPI: inactive; Scp-1 inhibitor: inactive; NadD block: inactive; DNMT1 block: inactive

What do the screens show for `Nc1c(Cl)c(Cl)nc(C(=O)N/N=C/c2cccnc2)c1Cl`?
LMPTP inh: inactive; STEP block: inactive; SUMO1-SIM PPI: inactive; Scp-1 inhibitor: inactive; NadD block: inactive; DNMT1 block: inactive

How did Cc1cccc(NC(NC(=O)c2ccccn2)C(Cl)(Cl)Cl)c1 (stereo unspecified) do in these assays?
LMPTP inh: inactive; STEP block: inactive; SUMO1-SIM PPI: inactive; Scp-1 inhibitor: inactive; NadD block: inactive; DNMT1 block: inactive

Results for Cc1ccc(NC(=O)CN2C(=O)S/C(=C/c3ccc(O)c([N+](=O)[O-])c3)C2=O)cc1C ?
LMPTP inh: 80; STEP block: inactive; SUMO1-SIM PPI: inactive; Scp-1 inhibitor: 76; NadD block: 35; DNMT1 block: inactive; NadD inh conf: inactive
